# ABCG2 block: inhibitors of human ABCG2 transporter, ABCB1 counter-screen; IgMXP3 cells, JC-1 efflux, flow cytometry; hit rate 0.1% among 190,000; Q9UNQ0; inhibition, % at 6.6 µM;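 active = inhibition above 80%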;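 note: 0% = DMSO and 100% = nicardipine control wells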
# Target sequence (Q9UNQ0 whole entry, looked up): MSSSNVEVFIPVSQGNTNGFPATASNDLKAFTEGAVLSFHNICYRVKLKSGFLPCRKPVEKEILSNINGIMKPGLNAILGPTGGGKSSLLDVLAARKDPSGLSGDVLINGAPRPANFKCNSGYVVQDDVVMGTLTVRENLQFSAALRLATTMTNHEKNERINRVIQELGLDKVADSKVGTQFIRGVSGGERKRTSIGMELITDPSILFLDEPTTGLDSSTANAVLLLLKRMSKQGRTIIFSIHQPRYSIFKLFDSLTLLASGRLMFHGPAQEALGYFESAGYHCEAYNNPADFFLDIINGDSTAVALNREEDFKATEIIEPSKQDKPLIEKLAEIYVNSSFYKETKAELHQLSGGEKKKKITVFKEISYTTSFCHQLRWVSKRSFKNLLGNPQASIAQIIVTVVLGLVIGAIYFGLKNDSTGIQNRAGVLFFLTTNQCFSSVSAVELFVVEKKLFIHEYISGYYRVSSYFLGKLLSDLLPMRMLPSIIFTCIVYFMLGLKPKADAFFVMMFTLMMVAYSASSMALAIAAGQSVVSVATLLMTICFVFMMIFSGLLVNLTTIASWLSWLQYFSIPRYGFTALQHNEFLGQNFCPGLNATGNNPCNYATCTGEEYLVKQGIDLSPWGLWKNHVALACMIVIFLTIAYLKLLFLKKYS
#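 System: two drug-resistant human cell lines, ABCG2 and ABCB1; controls: nicardipine high and DMSO low controls; times: 10 min exposure at 25 °C with rotation, no wash; detection: flow cytometry of retained JC-1 fluorescence; read-out basis: percent efflux inhibition, scaled nicardipine 100% to DMSO 0%; doses: one concentration, 6.6 µM final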
# Lmaj promast: reduces viability of Leishmania major promastigotes. resazurin fluorescence viability. inhibition, % at 10 µM. hit rate 9% among 200,000; in the data active = inhibition above about 50%;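 note: promastigotes grown with compound for 44 hours at 28 °C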
# WT yeast gro inh: growth inhibition of WT yeast, mitochondrial fusion screen; mitochondrial fusion phenotypic screen, WT strain; inhibition, % at 10 µM; hit rate 2.1% among 190,000; in the data active = inhibition above about 58%; tested in S. cerevisiae
# ABCB1 block: human ABCB1 inhibition, ABCG2 as counter-screen. P08183. CCRF-Adr cells, JC-1 efflux, flow cytometry. inhibition, % at 6.6 µM. hit rate 0.067% among 190,000; in the data active = inhibition above about 40%;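 note: 0% = vehicle and 100% = reference inhibitor; higher value means more JC-1 retained so stronger ABCB1 efflux block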
# RAM inhibit: inhibitors of the yeast RAM network; S. cerevisiae dse1pr::URA3 reporter, 5-FOA growth OD615, 2 d; analog-sensitive cbk1-as2 kinase mutant strain; inhibition, % at 50 µM; hit rate 1.8% among 190,000; AID 868;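 active = inhibition above a set limit, 3 SD over mean compound inhibition, cut at about 8.4% in these data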;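 note: 0% = DMSO-only wells with no growth and 100% = 10 µM 1-NA-PP1 full growth; inhibition rescues growth on 5-FOA so higher OD means more RAM inhibition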
# * marks the source's active call; other numbers are inactive results. In the library only some 12% were active in any assay of this set; here they are far more common.
SMILES,ABCG2 block,Lmaj promast,WT yeast gro inh,ABCB1 block,RAM inhibit
CCn1nc(C(=O)OC(C(=O)c2c[nH]c3ccccc23)c2ccccc2)c2ccccc2c1=O (centres undefined),-1,100*,4,0,3
COc1ccc(F)cc1S(=O)(=O)Nc1cccc(C(=O)O)c1,6,-8,5,0,1
Cc1cccc(S(=O)(=O)c2c(N)n(/N=C/c3cccnc3)c3nc4ccccc4nc23)c1,0,11,4,0,7
CC(C)OCCCNC(=S)NNC(=O)c1ccc(Cl)c(Cl)c1,1,-1,6,-1,3
Cc1cc(C)cc(OCC(=O)OCC(=O)c2ccc3c(c2)NC(=O)CO3)c1,0,-6,70*,0,6
COc1ccccc1-c1c(C)nn2c(N3CCCCCC3)cc(C)nc12,3,79*,61*,1,2
CCOCCOc1nc(C)cc(C)c1S(=O)(=O)c1ccccc1C,0,11,-15,0,4
C(=N\Nc1ncnc2ccccc12)/c1ccccc1,0,-13,12,0,1
CCOC(=O)c1ccc(NC(=O)COc2ccccc2CNCCc2ccccc2)cc1,-2,101*,40,4,4
N#CC1=C(N)C2=CCCC[C@H]2[C@H](c2ccccc2)C1(C#N)C#N,-5,31,12,0,1
CCOc1ccc(CNC(=S)N/N=C/c2ccncc2)cc1,4,-2,37,0,1
CCC/C(=N/NC(=O)c1ccccc1Cl)c1ccccc1,4,95*,-16,1,2
CCC(C)(C)NC(=O)c1ccc2c(c1)OCCO2,1,-10,-1,0,2
CC(C)(C)c1ccc(-c2nc(NCc3cccnc3)c3ccccc3n2)cc1,6,80*,70,0,0
CC(C)NCCCCOc1ccccc1-c1ccccc1,2,98*,2,0,1
O=C(Nc1ccc(S(=O)(=O)Nc2nccs2)cc1)/C(=C/c1ccccc1Cl)NC(=O)c1ccccc1,-7,-8,-5,-2,4
CCN1CCN(C(=S)Nc2ccc3nc(N4CCN(C)CC4)cc(C)c3c2)CC1,3,67*,-5,0,3
Cc1ccc(C)c(NC(=S)NC23CN4CN(CN(C4)C2)C3)c1,-1,-3,-10,0,3
O=C(NCc1ccco1)c1ccc(N2CCCCC2)c([N+](=O)[O-])c1,41,63*,8,1,-1
COc1ccc(NC(=O)C2CC(=O)N(C(C)C)C2)cc1 (centres undefined),4,-5,-11,3,1
CNc1nc(-c2ccc(OC)cc2)c(-c2ccc(OC)cc2)s1,3,14,68*,0,1
S=C(NN=C(C1CC1)C1CC1)Nc1ccccc1,-2,67*,-2,-1,0
CCCCOc1ccc(-c2nnn(CC(=O)Nc3ncc(CC(=O)OCC)s3)n2)cc1,2,-6,17,0,9.3*
CCCS(=O)(=O)c1c(S(=O)(=O)CCC)c2ccc(C(N)=O)cn2c1C(=O)c1ccc(OC)cc1,2,-7,-8,0,0
CCn1c(SCC(=O)NCc2ccccc2)nnc1-c1cccnc1,27,-7,-6,1,0
SMILES,ABCG2 block,Lmaj promast,WT yeast gro inh,ABCB1 block,RAM inhibit
O=C(c1ccc(-c2nnc(-c3ccccc3)o2)cc1)N1CCCCCC1,4,5,65*,1,2
COCCCNC(=O)C1CCN(C(=O)c2cc3sccc3n2Cc2ccc(F)cc2)CC1,2,14,-10,1,0
Cn1cc(C(=O)c2ccc(F)cc2)cc1-c1nc2ccccc2n1C,7,71*,8,2,0
COC(=O)c1cc(NC(=O)CN(c2cccc(OC)c2)S(=O)(=O)c2ccccc2)ccc1Cl,14,33,25,10,8.9*
Cc1cc(C)cc(N(C(=O)c2nsc(Cl)c2Cl)C(C(=O)NC2CCCC2)c2ccc(O)cc2)c1 (centres undefined),5,71*,10,2,3
CCOC(=O)c1cnc2c(C)c(C)ccc2c1Nc1ccc(S(=O)(=O)Nc2ncccn2)cc1,1,-3,0,0,1
CCOC(=O)C(C)(C)N(Cc1ccc(Cl)cc1)S(=O)(=O)c1ccc(Cl)c([N+](=O)[O-])c1,0,99*,20,1,9.4*
CC(=O)Nc1cccc(NC(=O)CSc2nnnn2Cc2ccccc2)c1,0,-1,75*,0,2
Cc1ccc(NC(=O)c2ccc(NS(=O)(=O)c3c(C)noc3C)cc2)cc1C,7,1,-6,-1,2
Cc1ccc(CNC(=O)CSc2nc3ccsc3c(=O)n2Cc2ccc(C(=O)O)cc2)cc1,0,7,4,0,4
CCN1CCN(CCCNC(=O)c2cc3sccc3n2CC)CC1,1,13,2,0,2
CC(NC(=O)CCSc1nc(-c2ccc3c(c2)OCO3)cc(C(F)(F)F)n1)c1ccccc1 (centres undefined),6,62*,11,2,1
CC(NCCC(c1ccccc1)c1ccccc1)c1ccccc1 (centres undefined),-4,81*,51,2,0
CCOC(=O)C1(Cc2cccc(OC)c2)CCN(CC2CC=CCC2)CC1 (centres undefined),1,92*,-3,1,1
Cc1ccsc1/C=N/NC(=O)Cc1cccn1C,12,-7,-4,1,1
CN([C@@H](Cc1ccc(OS(=O)(=O)c2cccc3cnccc23)cc1)C(=O)N1CCN(c2ccccc2)CC1)S(=O)(=O)c1cccc2cnccc12,7,98*,-1,6,9.2*
COc1ccccc1C1c2c(C)nn(-c3ccccc3)c2NC(=O)C1NC(=O)c1ccccc1 (centres undefined),4,75*,-16,7,1
CC1CCCN(CCC(=O)Nc2ccc(Br)cc2)C1 (centres undefined),0,53*,5,0,1
CCOC(=O)C1(CC2CC2)CCN(C(=O)c2cccnc2C)CC1,1,-8,-21,0,2
NC1=NC(=O)/C(=C/c2ccccc2OS(=O)(=O)c2ccccc2)S1,15,-5,6,3,7
COc1cc2nc(NCC3CCCO3)n3nc(-c4cccnc4)nc3c2cc1OC (centres undefined),6,49,14,6,0
CCCCN(CC)CCNC(=O)c1nn(-c2ccc(OC)cc2)c(=O)c2c1c1ccccc1n2C,5,7,9,8,2
O=C(Cn1nnc(-c2ccccc2)n1)N/N=C/c1ccco1,3,-8,-2,1,3
CCOc1ccc(-c2cn(-c3ccc(OC)cc3)c(SC)n2)cc1,0,51*,54,0,1
CCc1ccc(/C=N/NC(=O)C(=O)NCCCN2CCOCC2)cc1,4,-6,-5,0,1
Cc1ccc(/C(N)=N/OC(=O)CSc2ccccc2)cc1,1,-7,10,-1,0

# Assay outcomes deposited in PubChem by several laboratories.
